Measured values published in ChEMBL document CHEMBL4689842, “EUbOPEN Chemogenomics Library wave 1” (2021).

Key:
Assay type in all cases: toxicity, cell-based
Fibroblast = assay: Multiplex assay against human fibroblast
How it was run: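 Phenotypes for tubulin, mitochondrial mass and membrane permeability are expressed as per cents of healthy-nucleus cells. Cells were stained live at seeding with Hoechst33342, BioTracker Green Microtubule Cytoskeleton Dye, MitoTracker Red and Annexin V Alexa Fluor 680, then imaged after compound addition on a CQ1 microscope at 37°C and 5% CO2. Machine-learning gating in CellPathfinder separated Hoechst high-intensity objects from normal cells, divided normal cells by nuclear state (healthy, pyknosed, fragmented) and divided pyknosed cells into mitotic or apoptotic.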

HEK-293T = assay: Incucyte cell viability with HEK293T; conditions: human, 10 µM, compound concentration 10 uM; note: filed as whole numbers so only -1 and 0 and 1 occur
U2OS = assay: Incucyte cell viability with U2OS; conditions: human, 10 µM, compound concentration 10 uM; note: filed as whole numbers so only -1 and 0 and 1 occur
[1] = 12 h, 1 µM, compound concentration 1 uM, replicate 1
[2] = 12 h, 1 µM, compound concentration 1 uM, replicate 2
[3] = 12 h, 10 µM, compound concentration 10 uM, replicate 1
[4] = 12 h, 10 µM, compound concentration 10 uM, replicate 2
[5] = 24 h, 1 µM, compound concentration 1 uM, replicate 1
[6] = 24 h, 1 µM, compound concentration 1 uM, replicate 2
[7] = 24 h, 10 µM, compound concentration 10 uM, replicate 1
[8] = 24 h, 10 µM, compound concentration 10 uM, replicate 2
[9] = 48 h, 1 µM, compound concentration 1 uM, replicate 1
[10] = 48 h, 1 µM, compound concentration 1 uM, replicate 2
[11] = 48 h, 10 µM, compound concentration 10 uM, replicate 1
[12] = 48 h, 10 µM, compound concentration 10 uM, replicate 2
[13] = 6 h, replicate number 2, timepoint 6 hours
[14] = 12 h, replicate number 1, timepoint 12 hours
[15] = 18 h, replicate number 1, timepoint 18 hours
[16] = 24 h, replicate number 1, timepoint 24 hours

Question: What does the source list for `Nc1nc2c(c(N3CCNCC3)n1)CCC1=C2[C@@H]2CCCC[C@@H]2O1`?
Answer: Population Apoptotic (%) (Fibroblast; [1]): 67%; Population Fragmented Nuclei (%) (Fibroblast; [1]): 37%; Population Healthy Nuclei (%) (Fibroblast; [1]): 42%; Population Hoechst High Intensity Objects (%) (Fibroblast; [1]): 15%; Population Membrane Permeable-Phenotype (%) (Fibroblast; [1]): 10%; Population Mitochondria Different-Phenotype (%) (Fibroblast; [1]): 1%; Population Mitotic Cells (%) (Fibroblast; [1]): 32%; Population Normal (%) (Fibroblast; [1]): 84%; Population Pyknosed Nuclei (%) (Fibroblast; [1]): 20%; Population Tubulin-Different-Phenotype (%) (Fibroblast; [1]): 20%; Total Cell Count (Fibroblast; [1]): 182; Population Apoptotic (%) (Fibroblast; [2]): 0%; Population Fragmented Nuclei (%) (Fibroblast; [2]): 20%; Population Healthy Nuclei (%) (Fibroblast; [2]): 61%; Population Membrane Permeable-Phenotype (%) (Fibroblast; [2]): 8%; Population Mitochondria Different-Phenotype (%) (Fibroblast; [2]): 27%; Population Mitotic Cells (%) (Fibroblast; [2]): 100%; Population Pyknosed Nuclei (%) (Fibroblast; [2]): 18%; Population Tubulin-Different-Phenotype (%) (Fibroblast; [2]): 21%; Total Cell Count (Fibroblast; [2]): 71; Population Apoptotic (%) (Fibroblast; [3]): 56%; Population Fragmented Nuclei (%) (Fibroblast; [3]): 22%; Population Healthy Nuclei (%) (Fibroblast; [3]): 34%; Population Hoechst High Intensity Objects (%) (Fibroblast; [3]): 42%; Population Membrane Permeable-Phenotype (%) (Fibroblast; [3]): 4%; Population Mitochondria Different-Phenotype (%) (Fibroblast; [3]): 13%; Population Mitotic Cells (%) (Fibroblast; [3]): 43%; Population Normal (%) (Fibroblast; [3]): 57%; Population Pyknosed Nuclei (%) (Fibroblast; [3]): 43%; Population Tubulin-Different-Phenotype (%) (Fibroblast; [3]): 52%; Total Cell Count (Fibroblast; [3]): 220; Population Apoptotic (%) (Fibroblast; [4]): 27%; Population Fragmented Nuclei (%) (Fibroblast; [4]): 9%; Population Healthy Nuclei (%) (Fibroblast; [4]): 68%; Population Hoechst High Intensity Objects (%) (Fibroblast; [4]): 3%; Population Membrane Permeable-Phenotype (%) (Fibroblast; [4]): 25%; Population Mitochondria Different-Phenotype (%) (Fibroblast; [4]): 87%; Population Mitotic Cells (%) (Fibroblast; [4]): 72%; Population Normal (%) (Fibroblast; [4]): 96%; Population Pyknosed Nuclei (%) (Fibroblast; [4]): 21%; Population Tubulin-Different-Phenotype (%) (Fibroblast; [4]): 92%; Total Cell Count (Fibroblast; [4]): 106; Population Apoptotic (%) (Fibroblast; [5]): 55%; Population Fragmented Nuclei (%) (Fibroblast; [5]): 30%; Population Healthy Nuclei (%) (Fibroblast; [5]): 50%; Population Hoechst High Intensity Objects (%) (Fibroblast; [5]): 24%; Population Membrane Permeable-Phenotype (%) (Fibroblast; [5]): 21%; Population Mitochondria Different-Phenotype (%) (Fibroblast; [5]): 2%; Population Mitotic Cells (%) (Fibroblast; [5]): 44%; Population Normal (%) (Fibroblast; [5]): 75%; Population Pyknosed Nuclei (%) (Fibroblast; [5]): 19%; Population Tubulin-Different-Phenotype (%) (Fibroblast; [5]): 47%; Total Cell Count (Fibroblast; [5]): 198; Population Apoptotic (%) (Fibroblast; [6]): 20%; Population Fragmented Nuclei (%) (Fibroblast; [6]): 22%; Population Healthy Nuclei (%) (Fibroblast; [6]): 57%; Population Hoechst High Intensity Objects (%) (Fibroblast; [6]): 8%; Population Membrane Permeable-Phenotype (%) (Fibroblast; [6]): 6%; Population Mitochondria Different-Phenotype (%) (Fibroblast; [6]): 20%; Population Mitotic Cells (%) (Fibroblast; [6]): 80%; Population Normal (%) (Fibroblast; [6]): 91%; Population Pyknosed Nuclei (%) (Fibroblast; [6]): 20%; Population Tubulin-Different-Phenotype (%) (Fibroblast; [6]): 16%; Total Cell Count (Fibroblast; [6]): 82; Population Apoptotic (%) (Fibroblast; [7]): 57%; Population Fragmented Nuclei (%) (Fibroblast; [7]): 20%; Population Healthy Nuclei (%) (Fibroblast; [7]): 36%; Population Hoechst High Intensity Objects (%) (Fibroblast; [7]): 45%; Population Membrane Permeable-Phenotype (%) (Fibroblast; [7]): 12%; Population Mitochondria Different-Phenotype (%) (Fibroblast; [7]): 16%; Population Mitotic Cells (%) (Fibroblast; [7]): 42%; Population Normal (%) (Fibroblast; [7]): 55%; Population Pyknosed Nuclei (%) (Fibroblast; [7]): 43%; Population Tubulin-Different-Phenotype (%) (Fibroblast; [7]): 43%; Total Cell Count (Fibroblast; [7]): 240; Population Apoptotic (%) (Fibroblast; [8]): 33%; Population Fragmented Nuclei (%) (Fibroblast; [8]): 8%; Population Healthy Nuclei (%) (Fibroblast; [8]): 46%; Population Hoechst High Intensity Objects (%) (Fibroblast; [8]): 2%; Population Membrane Permeable-Phenotype (%) (Fibroblast; [8]): 22%; Population Mitochondria Different-Phenotype (%) (Fibroblast; [8]): 79%; Population Mitotic Cells (%) (Fibroblast; [8]): 66%; Population Normal (%) (Fibroblast; [8]): 97%; Population Pyknosed Nuclei (%) (Fibroblast; [8]): 45%; Population Tubulin-Different-Phenotype (%) (Fibroblast; [8]): 69%; Total Cell Count (Fibroblast; [8]): 109; Population Apoptotic (%) (Fibroblast; [9]): 71%; Population Fragmented Nuclei (%) (Fibroblast; [9]): 44%; Population Healthy Nuclei (%) (Fibroblast; [9]): 45%; Population Hoechst High Intensity Objects (%) (Fibroblast; [9]): 34%; Population Membrane Permeable-Phenotype (%) (Fibroblast; [9]): 10%; Population Mitochondria Different-Phenotype (%) (Fibroblast; [9]): 1%; Population Mitotic Cells (%) (Fibroblast; [9]): 28%; Population Normal (%) (Fibroblast; [9]): 65%; Population Pyknosed Nuclei (%) (Fibroblast; [9]): 10%; Population Tubulin-Different-Phenotype (%) (Fibroblast; [9]): 22%; Total Cell Count (Fibroblast; [9]): 296; Population Apoptotic (%) (Fibroblast; [10]): 41%; Population Fragmented Nuclei (%) (Fibroblast; [10]): 34%; Population Healthy Nuclei (%) (Fibroblast; [10]): 56%; Population Membrane Permeable-Phenotype (%) (Fibroblast; [10]): 13%; Population Mitochondria Different-Phenotype (%) (Fibroblast; [10]): 2%; Population Mitotic Cells (%) (Fibroblast; [10]): 58%; Population Pyknosed Nuclei (%) (Fibroblast; [10]): 9%; Population Tubulin-Different-Phenotype (%) (Fibroblast; [10]): 36%; Total Cell Count (Fibroblast; [10]): 204; Population Apoptotic (%) (Fibroblast; [11]): 41%; Population Fragmented Nuclei (%) (Fibroblast; [11]): 20%; Population Healthy Nuclei (%) (Fibroblast; [11]): 50%; Population Hoechst High Intensity Objects (%) (Fibroblast; [11]): 49%; Population Membrane Permeable-Phenotype (%) (Fibroblast; [11]): 6%; Population Mitochondria Different-Phenotype (%) (Fibroblast; [11]): 11%; Population Mitotic Cells (%) (Fibroblast; [11]): 58%; Population Normal (%) (Fibroblast; [11]): 50%; Population Pyknosed Nuclei (%) (Fibroblast; [11]): 29%; Population Tubulin-Different-Phenotype (%) (Fibroblast; [11]): 58%; Total Cell Count (Fibroblast; [11]): 244; Population Apoptotic (%) (Fibroblast; [12]): 38%; Population Fragmented Nuclei (%) (Fibroblast; [12]): 27%; Population Healthy Nuclei (%) (Fibroblast; [12]): 49%; Population Hoechst High Intensity Objects (%) (Fibroblast; [12]): 47%; Population Membrane Permeable-Phenotype (%) (Fibroblast; [12]): 9%; Population Mitochondria Different-Phenotype (%) (Fibroblast; [12]): 10%; Population Mitotic Cells (%) (Fibroblast; [12]): 61%; Population Normal (%) (Fibroblast; [12]): 52%; Population Pyknosed Nuclei (%) (Fibroblast; [12]): 23%; Population Tubulin-Different-Phenotype (%) (Fibroblast; [12]): 52%; Total Cell Count (Fibroblast; [12]): 215; Growth Rate (HEK-293T; 0 h, replicate number 1, timepoint 0 hours): 0; Growth Rate (HEK-293T; 6 h, replicate number 1, timepoint 6 hours): 1; Growth Rate (HEK-293T; [13]): 0; Growth Rate (HEK-293T; [14]): 1; Growth Rate (HEK-293T; 12 h, replicate number 2, timepoint 12 hours): 0; Growth Rate (HEK-293T; [15]): 0; Growth Rate (HEK-293T; [16]): 0; Growth Rate (U2OS; 0 h, replicate number 2, timepoint 0 hours): 0; Growth Rate (U2OS; [13]): 1; Growth Rate (U2OS; [14]): 1; Growth Rate (U2OS; [15]): 1; Growth Rate (U2OS; [16]): 1
